From ChEMBL document CHEMBL4819122, “Novel 4-(piperazin-1-yl)quinolin-2(1H)-one bearing thiazoles with antiproliferative activity through VEGFR-2-TK inhibition” (Bioorg Med Chem, 2021)
pIC50: −log10 of the molar value. The source made the active and inactive calls. No cut-off for these calls is given here.

Tests used:
SK-MEL-5 = test: Cytotoxicity against human SK-MEL-5 assessed as growth inhibition at 10 uM by NCI protocol relative to control; assay type: functional; settings: read-out: GI
In short: (§1)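 Run by NCI as a single-dose screen at 10 μM across the sixty-cell-line panel, which covers nine human tumour tissue types. The read-out is percent growth inhibition of treated cells relative to untreated cells.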

EKVX = test: Cytotoxicity against human EKVX assessed as growth inhibition at 10 uM by NCI protocol relative to control; assay type: functional; settings: read-out: GI; in short: as §1
HCT-116 = test: Cytotoxicity against human HCT-116 assessed as growth inhibition at 10 uM by NCI protocol relative to control; assay type: functional; settings: read-out: GI; in short: as §1
T47D [1] = test: Cytotoxicity against human T47D cells assessed as reduction in cell viability after 3 hrs by MTT assay
CCRF-CEM = test: Cytotoxicity against human CCRF-CEM assessed as growth inhibition at 10 uM by NCI protocol relative to control; assay type: functional; settings: read-out: GI; in short: as §1
NCI-H226 = test: Cytotoxicity against human NCI-H226 assessed as growth inhibition at 10 uM by NCI protocol relative to control; assay type: functional; settings: read-out: GI; in short: as §1
PC-3 = test: Cytotoxicity against human PC3 assessed as growth inhibition at 10 uM by NCI protocol relative to control; assay type: functional; settings: read-out: GI; in short: as §1
A549 = test: Cytotoxicity against human A549 assessed as growth inhibition at 10 uM by NCI protocol relative to control; assay type: functional; settings: read-out: GI; in short: as §1
OVCAR-8 = test: Cytotoxicity against human OVCAR-8 assessed as growth inhibition at 10 uM by NCI protocol relative to control; assay type: functional; settings: read-out: GI; in short: as §1
RPMI-8226 = test: Cytotoxicity against human RPMI-8226 assessed as growth inhibition at 10 uM by NCI protocol relative to control; assay type: functional; in short: as §1
UACC-257 = test: Cytotoxicity against human UACC-257 assessed as growth inhibition at 10 uM by NCI protocol relative to control; assay type: functional; settings: read-out: GI
In short: (§2)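 Run by the NCI under its standard protocol: one dose of 10 μM against a sixty-line panel from nine human tumour tissues. Result given as percent growth inhibition of treated cells relative to untreated cells.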

HOP-62 = test: Cytotoxicity against human HOP-62 assessed as growth inhibition at 10 uM by NCI protocol relative to control; assay type: functional; settings: read-out: GI; in short: as §1
SR = test: Cytotoxicity against human SR assessed as growth inhibition at 10 uM by NCI protocol relative to control; assay type: functional; settings: read-out: GI; in short: as §2
LOX IMVI = test: Cytotoxicity against human LOX IMVI assessed as growth inhibition at 10 uM by NCI protocol relative to control; assay type: functional; settings: read-out: GI; in short: as §1
MDA-MB-231 = test: Cytotoxicity against human MDA-MB-231 assessed as growth inhibition at 10 uM by NCI protocol relative to control; assay type: functional; settings: read-out: GI; in short: as §1
UACC-62 = test: Cytotoxicity against human UACC-62 assessed as growth inhibition at 10 uM by NCI protocol relative to control; assay type: functional; settings: read-out: GI; in short: as §2
T47D [2] = test: Cytotoxicity against human T-47D assessed as growth inhibition at 10 uM by NCI protocol relative to control; assay type: functional; settings: read-out: GI; in short: as §2
UO-31 = test: Cytotoxicity against human UO31 assessed as growth inhibition at 10 uM by NCI protocol relative to control; assay type: functional; settings: read-out: GI; in short: as §2
MOLT-4 = test: Cytotoxicity against human MOLT-4 assessed as growth inhibition at 10 uM by NCI protocol relative to control; assay type: functional; settings: read-out: GI; in short: as §1
NCI-H23 = test: Cytotoxicity against human NCI-H23 assessed as growth inhibition at 10 uM by NCI protocol relative to control; assay type: functional; settings: read-out: GI; in short: as §1
SNB-19 = test: Cytotoxicity against human SNB-19 assessed as growth inhibition at 10 uM by NCI protocol relative to control; assay type: functional; settings: read-out: GI; in short: as §2
HL-60 = test: Cytotoxicity against human HL60 assessed as growth inhibition at 10 uM by NCI protocol relative to control; assay type: functional; settings: read-out: GI; in short: as §1
IGROV-1 = test: Cytotoxicity against human IGROVI assessed as growth inhibition at 10 uM by NCI protocol relative to control; assay type: functional; settings: read-out: GI; in short: as §1
ACHN = test: Cytotoxicity against human ACHN assessed as growth inhibition at 10 uM by NCI protocol relative to control; assay type: functional; settings: read-out: GI; in short: as §1
OVCAR-4 = test: Cytotoxicity against human OVCAR-4 assessed as growth inhibition at 10 uM by NCI protocol relative to control; assay type: functional; settings: read-out: GI; in short: as §1
SF-295 = test: Cytotoxicity against human SF-295 assessed as growth inhibition at 10 uM by NCI protocol relative to control; assay type: functional; settings: read-out: GI; in short: as §1
M14 = test: Cytotoxicity against human M14 assessed as growth inhibition at 10 uM by NCI protocol relative to control; assay type: functional; settings: read-out: GI; in short: as §1
OVCAR-3 = test: Cytotoxicity against human OVCAR-3 assessed as growth inhibition at 10 uM by NCI protocol relative to control; assay type: functional; settings: read-out: GI; in short: as §1
MCF7 = test: Cytotoxicity against human MCF7 assessed as growth inhibition at 10 uM by NCI protocol relative to control; assay type: functional; settings: read-out: GI; in short: as §1
A498 = test: Cytotoxicity against human A498 assessed as growth inhibition at 10 uM by NCI protocol relative to control; assay type: functional; settings: read-out: GI; in short: as §1
NCI-H322M = test: Cytotoxicity against human NCI-H322M assessed as growth inhibition at 10 uM by NCI protocol relative to control; assay type: functional; settings: read-out: GI; in short: as §1
HCT-15 = test: Cytotoxicity against human HCT-15 assessed as growth inhibition at 10 uM by NCI protocol relative to control; assay type: functional; settings: read-out: GI; in short: as §1
NCI-H522 = test: Cytotoxicity against human NCI-H522 assessed as growth inhibition at 10 uM by NCI protocol relative to control; assay type: functional; settings: read-out: GI; in short: as §1
OVCAR-5 = test: Cytotoxicity against human OVCAR-5 assessed as growth inhibition at 10 uM by NCI protocol relative to control; assay type: functional, cell-based; in short: as §1
BT-549 = test: Cytotoxicity against human BT-549 assessed as growth inhibition at 10 uM by NCI protocol relative to control; assay type: functional; settings: read-out: GI; in short: as §1
MDA-MB-468 = test: Cytotoxicity against human MDA-MB-468 assessed as growth inhibition at 10 uM by NCI protocol relative to control; assay type: functional; settings: read-out: GI; in short: as §1
MDA-MB-435 = test: Cytotoxicity against human MDA-MB-435 assessed as growth inhibition at 10 uM by NCI protocol relative to control; assay type: functional, cell-based; in short: as §1
NCI-H460 = test: Cytotoxicity against human NCI-H460 assessed as growth inhibition at 10 uM by NCI protocol relative to control; assay type: functional; settings: read-out: GI; in short: as §1
CAKI-1 = test: Cytotoxicity against human Caki1 assessed as growth inhibition at 10 uM by NCI protocol relative to control; assay type: functional; settings: read-out: GI; in short: as §1
K562 = test: Cytotoxicity against human K-562 assessed as growth inhibition at 10 uM by NCI protocol relative to control; assay type: functional; settings: read-out: GI; in short: as §1
SF-268 = test: Cytotoxicity against human SF-268 assessed as growth inhibition at 10 uM by NCI protocol relative to control; assay type: functional; settings: read-out: GI; in short: as §1
SN12C = test: Cytotoxicity against human SN12C assessed as growth inhibition at 10 uM by NCI protocol relative to control; assay type: functional; settings: read-out: GI; in short: as §2

## COc1ccc(-c2csc(NC(=O)CN3CCN(c4cc(=O)n(-c5ccccc5)c5ccccc45)CC3)n2)cc1
SK-MEL-5
  inhibition of growth at 10 µM: 53%
EKVX
  inhibition of growth at 10 µM: 35.2%
HCT-116
  inhibition of growth at 10 µM: 28.9%
T47D [1]
  pIC50: 5.09
CCRF-CEM
  inhibition of growth at 10 µM: 24.9%
NCI-H226
  inhibition of growth at 10 µM: 18.7%
PC-3
  inhibition of growth at 10 µM: 27.5%
A549
  inhibition of growth at 10 µM: 19.7%
OVCAR-8
  inhibition of growth at 10 µM: 15.5%
RPMI-8226
  growth inhibition (GI): inactive
UACC-257
  inhibition of growth at 10 µM: 27.8%
HOP-62
  inhibition of growth at 10 µM: 12.4%
SR
  inhibition of growth at 10 µM: 11.2%
LOX IMVI
  inhibition of growth at 10 µM: 15%
MDA-MB-231
  inhibition of growth at 10 µM: 22.4%
UACC-62
  inhibition of growth at 10 µM: 31.1%
T47D [2]
  inhibition of growth at 10 µM: 60%
UO-31
  inhibition of growth at 10 µM: 27.9%
MOLT-4
  inhibition of growth at 10 µM: 53.1%
NCI-H23
  inhibition of growth at 10 µM: 35.7%
SNB-19
  inhibition of growth at 10 µM: 24.2%
HL-60
  inhibition of growth at 10 µM: 30.2%
IGROV-1
  inhibition of growth at 10 µM: 21.5%
ACHN
  inhibition of growth at 10 µM: 19%
OVCAR-4
  inhibition of growth at 10 µM: 70.4%
SF-295
  inhibition of growth at 10 µM: 22.9%
M14
  inhibition of growth at 10 µM: 16.1%
OVCAR-3
  inhibition of growth at 10 µM: 17.1%
MCF7
  inhibition of growth at 10 µM: 26%
A498
  inhibition of growth at 10 µM: 13%
NCI-H322M
  inhibition of growth at 10 µM: 12.6%
HCT-15
  inhibition of growth at 10 µM: 18%
NCI-H522
  inhibition of growth at 10 µM: 30.4%
OVCAR-5
  growth inhibition (GI): inactive
BT-549
  inhibition of growth at 10 µM: 19.9%
MDA-MB-468
  inhibition of growth at 10 µM: 55.3%
MDA-MB-435
  growth inhibition (GI): inactive
NCI-H460
  inhibition of growth at 10 µM: 15.9%
CAKI-1
  inhibition of growth at 10 µM: 16.1%
K562
  inhibition of growth at 10 µM: 56.4%
SF-268
  inhibition of growth at 10 µM: 12.4%
SN12C
  inhibition of growth at 10 µM: 16%
